Screening results as filed in PubChem BioAssay.
This is a sample that favours compounds with a hit; in the whole collection about 2.6% have one here.
Rce1 inh = inhibitors of yeast Ras-converting enzyme | yeast membranes, quenched prenylated peptide cleavage fluorescence | calls only | hit rate 0.27% among 290,000;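 active = fall in fluorescence gain of 50% or more versus controls, with final raw signal at or below 3038400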;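 note: plate controls were neutral control wells for no effect and wells lacking membranes for full effect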
Platelet DG rel = platelet dense granule release activity. human platelet-rich plasma, SFLLRN dense granule ATP release, luminescence. inhibition, %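 (compounds screened at 7.5 µM in platelet-rich plasma)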. hit rate 0.22% among 300,000;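 active = mean replicate score, as percent of positive control, at or above 50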
TAAR1 antag = antagonists of human TAAR1; Q96RJ0; CHO RD-HGA16 TAAR1, Fluo-8 calcium fluorescence, antagonist; inhibition, % at 3 µM; hit rate 1.5% among 360,000; AID 624466;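 active = inhibition above a per-plate cutoff, the mean inhibition of test compounds on that plate plus 3 SD, cut at about 49% in these data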;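 note: 0% = DMSO plus EC80 beta-PEA response and 100% = DMSO alone without agonist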
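Material: RD-HGA16 CHO cells with stable hTAAR1 and Gα16; Dosing: single nominal final test compound concentration of 3 µM; Schedule: seeding 17-24 h prior, 75-min 37 °C, 30-min RT dye loading; Detection: kinetic Fluo-8 calcium fluorescence measurement; Measure: % inhibition from peak post-agonist over basal fluorescence ratio; Benchmarks: vehicle and agonist controls.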
TAAR1 agonist = agonists of human TAAR1 | Q96RJ0 | CHO RD-HGA16 TAAR1, Fluo-8 calcium fluorescence; vehicle wells 0%, saturating PEA agonist 100% | activation, % at 3 µM | hit rate 0.99% among 360,000 | AID 624467;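 active = activation above the mean activation of all test compounds in the run plus 3 SD, cut at about 38% in these data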
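Repeats: no replicates (n 1) | Material: CHO-derived RD-HGA16 cells with stable Gα16 and human TAAR1 | Technique: Kinetic Fluo-8 calcium fluorescence | Schedule: 17-24 h seeding, 75 min 37 °C dye, 30 min RT | Evaluation: % activation from peak over basal fluorescence ratio, DMSO-to-PEA scaled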
VLA-4 inh = inhibition in a human VLA-4 binding assay. inhibition, % (about 7 µM as worked out from the volumes in the protocol). VLA-4 expressing cells, ligand binding flow cytometry. hit rate 0.2% among 330,000; in the data active = inhibition above about 50%
VLA-4 mod pick = confirmation of allosteric modulators of human VLA-4 integrin | hit rate 2% among 1,300 | U937 cells, HUTS-21 LIBS mAb binding, flow cytometry; LDV ligand present at threefold Kd | shares compounds with VLA-4 inh | inhibition, % at 6.7 µM; in the data active = inhibition above about 40%;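 note: 0% = ligand without compound and 100% = no ligand background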
* = called active by the depositor; i = inactive; nt = no result shown; + = active, no number.

SMILES	Rce1 inh	Platelet DG rel	TAAR1 antag	TAAR1 agonist	VLA-4 inh	VLA-4 mod pick
CCC(=O)c1cn(CC(=O)Nc2cccc(C)c2C)c2ccccc12	i	-4	-13	3	23	3
CCCCNC(=O)C(Cc1ccccc1)NS(=O)(=O)c1ccc2c(c1)c(=O)n(C)c(=O)n2C (centres undefined)	nt	nt	-11	1	50*	-5
Cc1ccc(Sc2c([N+](=O)[O-])ncn2C)cc1	i	-1	-6	8	10	nt
COc1ccc(OC)c(N(CC(=O)O)S(=O)(=O)c2ccc(OC)c(OC)c2)c1	i	-4	-28	2	-12	nt
O=C(NCCc1ccc(Cl)cc1)c1ccc2nc(N3CCOCC3)sc2c1	i	-13	29	9	43	13
Cc1cc(=O)[nH]c(-n2nc(C)cc2C)n1	i	2	-8	0	94*	15
COC(=O)[C@@]1(Cc2ccc(F)cc2)[C@H]2c3cc(C(=O)N4CCCC4)n(Cc4ccc(Cl)c(C(F)(F)F)c4)c3C[C@H]2CN1C(=O)c1ccccc1	nt	nt	-37	2	nt	nt
Cc1ccc(C(=O)OCC(=O)c2ccc(S(=O)(=O)N3CCCCC3)cc2)o1	i	-14	1	-1	-3	nt
Cc1ccc(S(=O)(=O)N2[C@@H](c3ccc(C(C)C)cc3)C(C(=O)O)=C[C@H]2C(C)(C)C)cc1	nt	nt	-9	0	29	9
O=C(CC1SCCNC1=O)Nc1ccccc1Cl (centres undefined)	i	5	-11	0	59*	2
CN1CC(=O)N(CC(=O)Nc2ccc(Br)cc2F)C1=O	i	-3	-20	7	70*	-2
CC1C(=O)Nc2ccc(S(=O)(=O)N3CCN(c4cccc(C(F)(F)F)c4)CC3)cc2NC1=O (centres undefined)	i	4	-10	2	14	nt
Cc1ccc(C(=O)NCC(=O)NNC(=O)CN(C)S(=O)(=O)c2ccc(Cl)cc2)s1	i	1	-12	0	10	nt
C/C(=N\NC(=O)c1ccccc1O)c1cccs1	i	-5	8	1	-23	nt
CCOc1cc(CNCC(C)C)cc(Cl)c1OCc1ccccc1	i	0	-18	16	26	nt
COc1ccccc1NC(=O)N1CCN(c2ccccn2)CC1	i	-7	-6	0	52*	-4
Cc1ccc(-n2c(CSc3nc(C)cc(C)n3)nnc2SCC(=O)N2CCCC2)cc1	i	-2	6	7	50*	-4
CC(NC(=O)/C(C#N)=C/c1ccc(Cl)c([N+](=O)[O-])c1)c1ccccc1 (centres undefined)	+	11	21	39*	61*	63*
CCOc1ccccc1NC(=O)NNC(=O)CCc1ccc(OC)cc1	i	9	1	4	4	nt
Cn1c2ccccc2c2ncn(Cc3ccco3)c(=O)c21	i	1	2	15	55*	0
COc1ccccc1-n1cnnc1SCc1csc(-c2ccccc2)n1	nt	nt	12	1	95*	-8
CC(=O)Nc1ccc(N2C(=O)CC(N3CCSCC3)C2=O)cc1 (centres undefined)	i	-2	1	0	-7	nt
COc1ccc([C@H]2C(C(=O)O)=C[C@@H](C(C)(C)C)N2S(=O)(=O)c2ccccc2)cc1	nt	nt	-8	0	-14	-1
CCOc1ccc(CNC(=O)c2ccc3nc(N4CCOCC4)sc3c2)cc1	i	-12	-17	0	6	2
Brc1ccc(N=C/C=C/C=C/Nc2ccc(Br)cc2)cc1	nt	nt	-14	12	-347	nt
SMILES	Rce1 inh	Platelet DG rel	TAAR1 antag	TAAR1 agonist	VLA-4 inh	VLA-4 mod pick
CCN(CC)C(=O)Cn1cc(C(=O)C(=O)NCc2cccnc2)c2ccccc21	i	-3	-22	1	12	nt
CCc1cc2c(=O)n3c(nc2s1)-c1[nH]c2ccc(OC)cc2c1CC3	i	-5	-2	2	45	-9
CCOC(=O)C1CCCN(C(=O)c2[nH]c(C(F)(F)F)nc2-c2ccccc2)C1 (centres undefined)	nt	nt	-13	8	nt	nt
COc1cc(NC(=O)c2cc(S(=O)(=O)N3CCCCC3)ccc2N2CCOCC2)cc(OC)c1	i	14	-25	0	0	3
S=C(Nc1ccccc1)NC1CCN(Cc2ccccc2)CC1	i	0	-7	6	25	nt
CCc1ccc(CNC(=O)Cc2ccc(NC(=O)C3=C(C)OCCS3)cc2)cc1	i	1	-40	1	0	nt
CC1(Cc2ccc(S(C)(=O)=O)cc2)C(=O)Nc2ccc(Cl)cc21 (centres undefined)	nt	nt	-9	4	nt	nt
CCOc1ccc(N(CC(=O)Nc2ccc(C)c(C)c2)S(=O)(=O)c2c(C)[nH]c(=O)[nH]c2=O)cc1	i	6	-1	0	-1	-8
CC(C)CC(=O)Nc1ccc2c(c1)nc(CCN1CCOCC1)n2C	i	2	-7	2	43	-18
CCc1c(-c2cccc(Cl)c2)ncn1CCc1ccccc1OC	nt	nt	6	3	nt	nt
Cc1ccc2nc(-c3ccc(NC(=S)NC4CC(C)(C)NC(C)(C)C4)cc3)sc2c1	i	0	32	10	54*	31
CN(C)CCCN(C(=O)c1ccc2c(c1)CCCC2)c1nc2ccc(F)cc2s1	i	-9	2	25	8	nt
CSC(=NNC(=O)c1ccccc1O)SC	i	-3	1	-2	88*	5
O=C(NCc1cccc(F)c1)c1ccc2nc(N3CCOCC3)sc2c1	i	23	-9	4	40	-1
CCOc1ccc(N(CC(=O)Nc2ccc(OC)cc2)S(=O)(=O)c2c(C)noc2C)cc1	i	-5	14	-1	4	nt
C[C@H]1CN([C@@H](C)CO)C(=O)CCCn2nncc2CO[C@@H]1CN(C)Cc1ccc(-c2ccccc2)cc1	nt	nt	36	11	nt	nt
C=CCNC(=O)Cn1c(=O)c2c(ncn2CCC(C)C)n(Cc2ccccc2)c1=O	i	3	-10	2	50*	-1
COc1ccc(CCNC(=O)Cn2c(=O)oc3ccccc32)cc1OC	i	12	0	-1	0	-12
O=C1C2C3C=CC(C4CC34)C2C(=O)N1/N=C/c1ccc(-c2ccc([N+](=O)[O-])cc2)o1 (centres undefined)	i	0	7	1	6	nt
Cc1ccc(-c2nn3c(C)nnc3c3ccccc23)cc1S(=O)(=O)NCCN1CCOCC1	i	-5	16	5	0	-10
COCCN(C(=O)c1ccc(OC2CCN(S(=O)(=O)N(C)C)CC2)cc1)C(C)C	i	-6	3	4	-3	nt
Cc1ccc(CN2CCC(C)(Oc3cccc(Cl)c3)C2)cc1 (centres undefined)	nt	nt	-22	7	nt	nt
COc1ccc(/C=C/C(=O)O)cc1Cl	i	-2	-5	1	-1	nt
Cc1cc(C)nc(N/N=C/C2=C(N3CCOCC3)C(=C\c3ccc(Cl)cc3)/CC2)n1	i	0	0	-1	-11	nt
